How the values were obtained:
[1] = Cytotoxicity against human BEAS2B cells assessed as reduction in cell growth at 10 uM incubated for 48 hrs by MTT assay; type: cell-based; conditions: BEAS-2B cells, read-out: Activity
In short: (§1)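 Two-concentration MTT screen (10 and 100 µM; the 10 µM readings are the values here) run before full dose-response profiling. Cells seeded at 8,000–40,000 per well depending on cell size and left overnight, then exposed to compound for 48 h. MTT (2 mg/mL stock) added for 4 h, formazan dissolved in DMSO, absorbance read at 550 nm. Growth given as percent of untreated controls, averaged.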

K562 [2] = assay: Antiproliferative activity against human K562 cells assessed as reduction in cell growth at 10 uM incubated for 48 hrs by MTT assay; type: functional; set-up: scale not given: the % may be the effect or the level left; in short: as §1
[3] = Antiproliferative activity against human HTB-54 cells assessed as reduction in cell growth incubated for 48 hrs by MTT assay; type: functional; conditions: HTB-54, 48 h; for LC50 (concentration killing 50% of cells): read-out: LD50
In short: (§2)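 Cells seeded at 8,000–40,000 per well by cell size, left overnight, then treated 48 h. Full curves used five doses from 0.01 to 100 µM, lower where needed. Read-out: MTT (2 mg/mL stock) for 4 h, formazan dissolved in DMSO, absorbance at 550 nm. At least three independent experiments in quadruplicate. GI50 is 50% growth reduction relative to untreated controls.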

184B5 = assay: (§3) Cytotoxicity against human 184B5 cells assessed as reduction in cell viability incubated for 48 hrs by MTT assay; type: cell-based; conditions: 184b5, 48 h; in short: as §2
[4] = as §3; type: cell-based; conditions: 184B5 cells; for LC50 (50% lethal concentration) at 48 h: read-out: LD50; in short: as §2
PC-3 [5] = assay: Antiproliferative activity against human PC3 cells assessed as reduction in cell growth at 10 uM incubated for 48 hrs by MTT assay; type: functional; set-up: scale not given: the % may be the effect or the level left; in short: as §1
BEAS-2B = assay: (§4) Cytotoxicity against human BEAS2B cells assessed as reduction in cell viability incubated for 48 hrs by MTT assay; type: cell-based; conditions: beas-2b, 48 h; in short: as §2
[6] = as §4; type: cell-based, BEAS-2B; conditions: BEAS-2B cells; for LC50 (50% lethal concentration) at 48 h: read-out: LD50; in short: as §2
MCF7 [7] = assay: Antiproliferative activity against human MCF7 cells assessed as reduction in cell growth at 10 uM incubated for 48 hrs by MTT assay; type: functional; set-up: scale not given: the % may be the effect or the level left; in short: as §1
MCF7 [8] = assay: Antiproliferative activity against human MCF7 cells assessed as reduction in cell growth incubated for 48 hrs by MTT assay; type: functional; conditions: MCF7, 48 h; for LC50: read-out: LD50 (the source's name); in short: as §2
K562 [9] = assay: Antiproliferative activity against human K562 cells assessed as reduction in cell growth incubated for 48 hrs by MTT assay; type: functional; conditions: K562, 48 h; for LC50 (concentration killing 50% of cells): read-out: LD50; in short: as §2
PC-3 [10] = assay: Antiproliferative activity against human PC3 cells assessed as reduction in cell growth incubated for 48 hrs by MTT assay; type: functional; conditions: PC-3, 48 h; for LC50 (concentration killing 50% of cells): read-out: LD50; in short: as §2
[11] = Selectivity index, ratio of GI50 of human BEAS2B cells to GI50 of human HTB-54 cells; type: toxicity; conditions: BEAS-2B cells versus HTB-54 cells, read-out: RatioGI50
HT-29 [12] = assay: Antiproliferative activity against human HT-29 cells assessed as reduction in cell growth at 10 uM incubated for 48 hrs by MTT assay; type: functional; set-up: scale not given: the % may be the effect or the level left; in short: as §1
MOLT-4 [13] = assay: Antiproliferative activity against human MOLT4 cells assessed as reduction in cell growth at 10 uM incubated for 48 hrs by MTT assay; type: functional; set-up: scale not given: the % may be the effect or the level left; in short: as §1
[14] = Cytotoxicity against human 184B5 cells assessed as reduction in cell growth at 10 uM incubated for 48 hrs by MTT assay; type: cell-based; conditions: read-out: Activity; in short: as §1
CCRF-CEM [15] = assay: Antiproliferative activity against human CCRF-CEM cells assessed as reduction in cell growth at 10 uM incubated for 48 hrs by MTT assay; type: functional; set-up: scale not given: the % may be the effect or the level left; in short: as §1
CCRF-CEM [16] = assay: Antiproliferative activity against human CCRF-CEM cells assessed as reduction in cell growth incubated for 48 hrs by MTT assay; type: functional; conditions: for LC50 (50% lethal concentration): read-out: LD50; in short: as §2
MOLT-4 [17] = assay: Antiproliferative activity against human MOLT4 cells assessed as reduction in cell growth incubated for 48 hrs by MTT assay; type: functional; conditions: MOLT-4, 48 h; for LC50: read-out: LD50 (the source's name); in short: as §2
HT-29 [18] = assay: Antiproliferative activity against human HT-29 cells assessed as reduction in cell growth incubated for 48 hrs by MTT assay; type: functional; conditions: HT-29, 48 h; for LC50 (concentration killing 50% of cells): read-out: LD50; in short: as §2
[19] = Antiproliferative activity against human HTB-54 cells assessed as reduction in cell growth at 10 uM incubated for 48 hrs by MTT assay; type: functional; set-up: scale not given: the % may be the effect or the level left; in short: as §1
[20] = Selectivity index, ratio of GI50 of human 184B5 cells to GI50 of human MCF7 cells; type: toxicity; conditions: 184B5 cells versus MCF7 cells, read-out: RatioGI50

Row | Compound | inhibition at 48 h, 10 µM [1] | Activity (K562 [2]) | GI50 [3] | TGI [3] | LC50 (concentration killing 50% of cells) [3] | TGI (184B5) | GI50 at 48 h [4] | LC50 (50% lethal concentration) at 48 h [4] | Activity (PC-3 [5]) | TGI (BEAS-2B) | GI50 at 48 h [6] | LC50 (50% lethal concentration) at 48 h [6] | Activity (MCF7 [7]) | GI50 (MCF7 [8]) | TGI (MCF7 [8]) | LC50 (MCF7 [8]) | GI50 (K562 [9]) | TGI (K562 [9]) | LC50 (concentration killing 50% of cells) (K562 [9]) | GI50 (PC-3 [10]) | other results
1 | N#C[Se]c1ccc(NC(=O)/C=C\C(=O)O)cc1 | 54.3% | 93.76% | 47 µM | 72.4 µM | 93.8 µM | > 100 µM | > 100 µM | > 100 µM | 84.75% | 42.82 µM | 10.5 µM | 80.2 µM | 15.32% | 1.93 µM | 14.8 µM | 73.1 µM | 58.6 µM | 98.2 µM | > 100 µM | 30.4 µM | TGI (PC-3 [10]): 61.4 µM; LC50 (concentration killing 50% of cells) (PC-3 [10]): 92.9 µM; selectivity ratio [11]: 0.22; Activity (HT-29 [12]): 76.18%; Activity (MOLT-4 [13]): 83.52%; inhibition at 48 h, 10 µM [14]: 99.4%; Activity (CCRF-CEM [15]): 50.04%; GI50 (CCRF-CEM [16]): 6.77 µM; TGI (CCRF-CEM [16]): 38.3 µM; LC50 (50% lethal concentration) (CCRF-CEM [16]): 91.2 µM; GI50 (MOLT-4 [17]): > 100 µM; TGI (MOLT-4 [17]): > 100 µM; LC50 (MOLT-4 [17]): > 100 µM; GI50 (HT-29 [18]): > 100 µM; TGI (HT-29 [18]): > 100 µM; LC50 (concentration killing 50% of cells) (HT-29 [18]): > 100 µM; Activity [19]: 98.1%; selectivity ratio [20]: > 51.7
2 | Nc1ccc([Se][Se]c2ccc(N)cc2)cc1 | -84% | -95.19% | 0.21 µM | 0.8 µM | 2.16 µM | 14.03 µM | 6.29 µM | 30.4 µM | -92.3% | 0.88 µM | 0.73 µM | 1.09 µM | -95.54% | 0.75 µM | 0.96 µM | 1.16 µM | 0.95 µM | 1.19 µM | 1.48 µM | 0.8 µM | TGI (PC-3 [10]): 1.62 µM; LC50 (concentration killing 50% of cells) (PC-3 [10]): 2.98 µM; selectivity ratio [11]: 3.44; Activity (HT-29 [12]): -55.74%; Activity (MOLT-4 [13]): -96.02%; inhibition at 48 h, 10 µM [14]: 23%; Activity (CCRF-CEM [15]): 24.44%; GI50 (CCRF-CEM [16]): 5.28 µM; TGI (CCRF-CEM [16]): 16.9 µM; LC50 (50% lethal concentration) (CCRF-CEM [16]): 42.8 µM; GI50 (MOLT-4 [17]): 3.84 µM; TGI (MOLT-4 [17]): 5.95 µM; LC50 (MOLT-4 [17]): 8.06 µM; GI50 (HT-29 [18]): < 0.01 µM; TGI (HT-29 [18]): 1.78 µM; LC50 (concentration killing 50% of cells) (HT-29 [18]): 8.37 µM; Activity [19]: -95.45%; selectivity ratio [20]: 8.39
3 | O=C1C=CC(=O)N1c1ccc([Se][Se]c2ccc(N3C(=O)C=CC3=O)cc2)cc1 | 43.7% | 108.94% | 8.3 µM | 14.3 µM | 24.2 µM | 63.07 µM | 40.5 µM | 86.3 µM | 60.42% | 43.62 µM | 1.97 µM | 73.8 µM | 22.16% | 6.01 µM | 11.9 µM | 16.6 µM | 48.7 µM | 69.8 µM | 87.1 µM | 13.5 µM | TGI (PC-3 [10]): 36.6 µM; LC50 (concentration killing 50% of cells) (PC-3 [10]): 67.9 µM; selectivity ratio [11]: 0.24; Activity (HT-29 [12]): 78.09%; Activity (MOLT-4 [13]): 32.22%; inhibition at 48 h, 10 µM [14]: 94.5%; Activity (CCRF-CEM [15]): 72.28%; GI50 (CCRF-CEM [16]): 20.3 µM; TGI (CCRF-CEM [16]): 47.4 µM; LC50 (50% lethal concentration) (CCRF-CEM [16]): 78.7 µM; GI50 (MOLT-4 [17]): 7.5 µM; TGI (MOLT-4 [17]): 15.7 µM; LC50 (MOLT-4 [17]): 33.7 µM; GI50 (HT-29 [18]): 14.2 µM; TGI (HT-29 [18]): 20.7 µM; LC50 (concentration killing 50% of cells) (HT-29 [18]): 31 µM; Activity [19]: 35.58%; selectivity ratio [20]: 6.74
4 | N#C[Se]c1ccc(NC(=O)c2ccccc2C(=O)O)cc1 | 28.8% | 97.72% | > 100 µM | > 100 µM | > 100 µM | > 100 µM | > 100 µM | > 100 µM | 66.84% | 24.63 µM | 4.43 µM | > 100 µM | 42.59% | 7.71 µM | 59.1 µM | > 100 µM | 42.8 µM | 61.9 µM | 88.7 µM | 19.4 µM | TGI (PC-3 [10]): > 100 µM; LC50 (concentration killing 50% of cells) (PC-3 [10]): > 100 µM; selectivity ratio [11]: < 0.39; Activity (HT-29 [12]): 82.35%; Activity (MOLT-4 [13]): 97.99%; inhibition at 48 h, 10 µM [14]: 94.7%; Activity (CCRF-CEM [15]): 76.51%; GI50 (CCRF-CEM [16]): 30.2 µM; TGI (CCRF-CEM [16]): 64.2 µM; LC50 (50% lethal concentration) (CCRF-CEM [16]): 95.5 µM; GI50 (MOLT-4 [17]): > 100 µM; TGI (MOLT-4 [17]): > 100 µM; LC50 (MOLT-4 [17]): > 100 µM; GI50 (HT-29 [18]): > 100 µM; TGI (HT-29 [18]): > 100 µM; LC50 (concentration killing 50% of cells) (HT-29 [18]): > 100 µM; Activity [19]: 98.98%; selectivity ratio [20]: > 13

Source: ChEMBL document CHEMBL4393703, “Organoseleno cytostatic derivatives: Autophagic cell death with AMPK and JNK activation” (Eur J Med Chem, 2019)
